This passage reports activity change, negative = inhibition and AC50 results from PubChem BioAssay AID602268 (Broad Institute, 2012).

Each structure is given as a SMILES string. “And” between values parts separate entries of the source, which are not always exact repeats. Equal entries are not always repeated. The source made the active and inactive calls.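 The calls were made as follows: active = compounds lowering reporter light with a fitted half-maximal dose no more than twice the top dose tested; inconclusive = flat curve at 30 to 70% inhibition, or poor fit; inactive = the rest.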

Experiment [1] in a line: inhibition of MG132-induced HSE-luciferase signal, dose response, cell-based, NIH3T3, luminescence, dry powder samples (AID 602268). The note with it: NIH3T3-HGL HSE-luciferase, MG132-induced, luminescence 8 h; at 26 µM (top of the series). A digest of the protocol:
(§1)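 Assay system: NIH3T3-HGL mouse fibroblasts with heat shock element-driven eGFP–firefly luciferase / Quantity: 4,000 cells per well / Buffer or medium: Opti-MEM with 2.5% FBS / Also added: MG132 proteasome inhibitor stressor, 2.5 µM final / Incubation: cells 24 h, compound 30 min, then MG132 8 h / Technique: luciferase luminescence, Steady-Glo reagent / Controls: Didemnin B 400 nM as positive control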

Experiment [2] relates to NIH3T3-HGL HSE-luciferase, MG132-induced, luminescence 8 h. Described as above. In a few lines:
as §1

For `CCc1ccc(NC(=O)C2C3CCC(O3)C2C(=O)O)cc1` (stereo not given), the activity change, negative = inhibition in experiment [1] is 7.59% (inactive) and -9.7% (inactive). In the case of `CC1=NNC(=O)/C1=C\c1cn(-c2ccccc2)nc1-c1ccc(Cl)cc1`, the AC50 in experiment [2] was 1.46 µM. Still for that read-out and setting: the same measure for `O=C1C=C(NCCN2CCOCC2)C(=O)c2cnccc21`: 2.37 µM.

Consider `O=C(CCl)N1CCCC1c1ccc2c(c1)OCCO2` (stereo not given), for which the AC50 in experiment [2] is 0.949 µM. Consider `Oc1ccc(Br)cc1/C=N/Nc1ccccn1`, for which, in experiment [2], the AC50 is 1.72 µM.
